Rows were chosen to be rich in hits. Some 1.6% of all compounds tested hit in one or more screens of this group.
TCR CD3 inh – blocks the human TCR-CD3 interaction; 360,000 tested, 0.37% active; inhibition, % at 9.4 µM; AID 651800; TAMRA-labeled TCR probe fluorescence, biochemical;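 further: recombinant mutant TCR 2C K166C tagged with TAMRA read by polarization; 0% = receptor in buffer alone and 100% = receptor with positive control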
HTRA1 inhibitor – inhibitors of human serine peptidase HTRA1 | 340,000 tested, 0.5% active | Q92743 | inhibition, % at 5.96 µM | recombinant HTRA1, FP-rhodamine activity-based probe, fluorescence polarization; in the data active means inhibition above about 36%;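 further: 0% = enzyme with DMSO and 100% = wells lacking enzyme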
Target sequence (Q92743 whole entry, looked up): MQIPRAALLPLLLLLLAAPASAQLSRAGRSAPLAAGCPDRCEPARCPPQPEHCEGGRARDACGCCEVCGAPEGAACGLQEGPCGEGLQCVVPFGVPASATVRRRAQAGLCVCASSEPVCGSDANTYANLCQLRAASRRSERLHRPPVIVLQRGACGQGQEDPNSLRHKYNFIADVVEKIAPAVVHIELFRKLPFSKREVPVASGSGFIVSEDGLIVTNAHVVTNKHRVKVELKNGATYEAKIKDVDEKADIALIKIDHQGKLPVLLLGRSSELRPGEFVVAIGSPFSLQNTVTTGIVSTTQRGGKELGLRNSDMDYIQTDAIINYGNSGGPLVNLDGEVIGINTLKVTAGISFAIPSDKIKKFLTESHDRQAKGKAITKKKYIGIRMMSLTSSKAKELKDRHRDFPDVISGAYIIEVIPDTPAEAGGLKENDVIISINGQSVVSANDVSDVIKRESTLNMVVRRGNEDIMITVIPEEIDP
DAGLB inh – blocks human DAGLB lipase activity; Q8NCG7; HEK293T DAGLB membrane lysate, EnzChek fluorogenic substrate; inhibition, % at 5.17 µM; 340,000 tested, 0.059% active; in the data active means inhibition above about 34%;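 further: 0% = enzyme with vehicle and 100% = wells lacking enzyme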
mABHD4 FP – inhibitors of mouse ABHD4. Q8VD66. purified mABHD4, FP-Rh probe fluorescence polarization. inhibition, % at 8.92 µM. 370,000 tested, 0.54% active;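 active means inhibition exceeding the mean over every tested compound plus 3 SD, cut at about 30% in these data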;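 further: 0% = plate median of compound wells and 100% = S159A mutant with DMSO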
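Assay system: mABHD4 protein; medium: HEPES pH 7.0, NaCl, Pluronic buffer; dosing: 8.92 µM, single dose; schedule: 45 min + 60 min at 25 °C; signal: FP readout, ex 525 nm / em 598 nm; read-out: normalized percent inhibition of probe labeling; repeats: single replicate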
SIAE primary – human SIAE inhibition, primary screen | SIAE FP-Rh probe binding, fluorescence polarization | inhibition, % at 9.66 µM | 370,000 tested, 0.69% active;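 active means inhibition above a cutoff: mean of compounds within the control limits plus 3 SD of those, cut at about 17% in these data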;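 further: 0% = plate median of compound wells and 100% = probe without SIAE protein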
BSA probe FL – interferes with TAMRA-BSA probe, flagging TCR-CD3 hits. 1,200 tested, 10% active. AID 652035. shares compounds with TCR CD3 inh. inhibition, % at 9.4 µM. TAMRA-labeled BSA probe fluorescence counterscreen; in the data active means inhibition above about 23%;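 further: 0% = buffer low control and 100% = reference high control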
TCR-CD3 conf – TCR-CD3 interaction inhibition, confirmation; shares compounds with TCR CD3 inh; TAMRA-labeled TCR probe fluorescence binding assay; inhibition, % at 9.4 µM; 1,200 tested, 48% active; AID 652036
Active calls of the source: *; . = no result shown. Unless noted, no stated cut-off is given here; in the data, active means inhibition above about 19%; inactive means the rest.

SMILES	TCR CD3 inh	HTRA1 inhibitor	DAGLB inh	mABHD4 FP	SIAE primary	BSA probe FL	TCR-CD3 conf
CC(C)NC(=O)N[C@@H]1C[C@@H]2O[C@@H](CO)CC[C@@H]2O[C@@H]1CCc1ccc(-c2ccc(F)cc2)cc1	.	.	.	-1	6	.	.
CCc1ccc(Nc2ccc(C(N)=O)cc2[N+](=O)[O-])cc1	-1	-2	14	1	-3	.	.
COc1ccc(-n2nnnc2SCC(N)=O)cc1	-2	9	-1	2	0	.	.
O=C(N/N=C/c1cc(Br)ccc1O)c1cccc(N2CCCC2=O)c1	30*	16	4	5	-7	-6	26*
N[C@@H](Cc1ccc(O)c(O)c1)C(=O)O	75*	18	2	29	14	-11	32*
Cc1cccc(NC(=O)CN2C(=O)/C(=C3\SC(=S)N(CC4CCCO4)C3=O)c3ccccc32)c1 (stereo not drawn)	.	-4	2	.	.	.	.
COc1cccc(NC(=O)C/C(C)=N/NC(=O)c2ccccc2Cl)c1	-7	-2	-2	-3	3	.	.
CC(/C=C/c1ccco1)=N\NC(=O)c1cccnc1	12	-6	1	2	5	.	.
CCOc1ccc(C=NNc2ccc(S(=O)(=O)Nc3ccccc3C(=O)O)cc2[N+](=O)[O-])cc1OC	.	15	14	.	.	.	.
Cc1csc(NC(=O)CSc2sc3c(O)cc(=O)[nH]c3c2C#N)n1	23*	-8	11	-1	-25	-12	1
CCNC(=O)N(C)[C@H]1C[C@H]2c3[nH]c4cccc(-c5ccc6c(c5)OCO6)c4c3CCN2C[C@H]1[C@H](C)O	.	.	.	1	9	.	.
CC1SC(=NC(=O)C(C)N2C(=O)c3ccccc3C2=O)NC1=O (stereo not drawn)	104*	8	1	1	0	3	0
CCCCNS(=O)(=O)/C=C/c1ccc(F)cc1CNC(=O)OC(C)(C)C	.	.	.	-3	3	.	.
Cc1ccc(C(=O)NNC(=O)c2cc3ccccc3cc2O)cc1	24*	19	8	16	12	1	25*
CCOC(=O)c1c(C)nc2sc(C(=O)Nc3ccc(C(C)=O)cc3)c(N)c2c1-c1ccc(OC)cc1	24*	-18	1	-16	-41	6	12
COc1ccc(-c2nn(-c3ccccc3)cc2/C=N/NC(=O)c2cccc(S(=O)(=O)Nc3ccccc3Cl)c2)cc1	20*	-32	1	-84	-100	12	22*
Cn1c(=O)n(C)c2cc(CNC(=O)[C@H]3O[C@@H](n4cnc5c(N)ncnc54)[C@H](O)[C@@H]3O)ccc21	-1	.	.	2	6	.	.
CC(=O)Nc1cccc(C(=O)NNC(=O)c2ccc(NS(=O)(=O)c3cccs3)cc2)c1	1	4	1	1	2	.	.
Nc1c(N(Cc2ccccc2)C(=O)COc2ccc(F)cc2Cl)c(=O)[nH]c(=O)n1Cc1ccccc1	21*	12	8	-6	-4	-9	21*
CCN(C[C@H]1[C@@H](c2ccc(C3=CCCC3)cc2)[C@H](CO)N1Cc1ccccn1)S(=O)(=O)c1ccccc1[N+](=O)[O-]	.	.	.	0	1	.	.
Oc1ccc(-c2cn3c(n2)SCC3)cc1O	38*	33	0	23	7	-7	33*
O=S(=O)(c1ccc(Br)cc1Cl)N1CCN(CCO)CC1	2	1	-1	1	5	.	.
NNC(=O)c1nc[nH]c1C(=O)Nc1ccccn1	38*	5	-1	-3	-3	2	25*
COc1ccccc1C(=O)NCCC(=O)NNC(=O)c1ccccc1O	45*	-5	1	8	6	-16	30*
CCC(=O)Nc1ccc(/C(C)=N/NC(=O)c2c(-c3ccccc3Cl)noc2C)cc1	21*	2	1	8	5	-1	1
SMILES	TCR CD3 inh	HTRA1 inhibitor	DAGLB inh	mABHD4 FP	SIAE primary	BSA probe FL	TCR-CD3 conf
COc1ccccc1OCC(=O)NNC(=O)CCCC(=O)NNC(=O)COc1ccccc1OC	26*	9	0	1	-2	-18	5
CCCCn1c(N)c(N(CCOC)C(=O)c2cc(-c3ccco3)nc3ccccc23)c(=O)[nH]c1=O	22*	5	-1	18	1	0	10
CCOc1ccc(N(CC(=O)Nc2c(C)n(C)n(-c3ccccc3)c2=O)S(=O)(=O)c2ccc3c(c2)N(C(=O)C2CCC2)CC3)cc1	.	.	.	0	-4	.	.
Cc1ccccc1NC(=O)N(C)[C@H]1C[C@H]2c3[nH]c4c(-c5ccc6c(c5)OCO6)cccc4c3CCN2C[C@H]1[C@H](C)O	.	.	.	24	4	.	.
O=C(NNC(=O)c1c(O)c2ccccc2[nH]c1=O)c1ccccc1	41*	6	-2	0	6	-7	22*
COC(=O)[C@]12C[C@H](CC(=O)NCCCCc3ccccc3)C(=O)N(CCC3=CCCCC3)C1=C[C@H](COCc1ccccc1)O[C@@H]2C	10	.	.	3	-2	.	.
CCCCNC(=O)O[C@@H]1C[C@H]2CCCC(=O)N3CC[C@@H](C1)[C@@H]23	5	-1	1	0	-1	.	.
CCn1c(Cc2cccs2)nnc1SCC(=O)Nc1ccccc1-c1ccccc1	.	.	.	3	-3	.	.
Cc1cc([N+](=O)[O-])cc(/C=N\NC(=O)C2COc3ccccc3O2)c1O (stereo not drawn)	31*	10	7	4	2	-1	29*
N#C/C(C(=O)N1CCCCC1)=C1\Nc2ccccc2S1	-6	2	0	11	2	.	.
O=C(NNC(=O)c1cc2ccccc2cc1O)Nc1ccc(Br)cc1	23*	10	2	6	16	-11	22*
Cc1ccc(S(=O)(=O)Nc2ccccc2F)cc1C(=O)NNC(=O)c1ccccc1O	19*	26	6	5	6	12	25*
O=C(Cn1nnc(-c2ccccc2)n1)N/N=C/c1cccc([N+](=O)[O-])c1O	38*	.	.	6	-1	-3	50*
C(=C\c1ccccc1)/C=N/Nc1nc2ccccc2s1	-15	-15	-1	8	-1	.	.
CC(=O)c1cccc(NC(=O)CSc2ccc(-c3ccco3)nn2)c1	26*	-4	3	18	5	3	6
C=CCn1c(SCC(=O)C(C)(C)C)nnc1-c1ccc(Cl)cc1	.	.	.	2	0	.	.
Cc1csc(=O)n1CC(=O)OCC(=O)NCc1ccc(F)cc1	4	1	-2	-4	-3	.	.
O=C(O)c1ccc(-n2cccc2/C=N\NC(=O)c2cc3cc(Br)ccc3o2)cc1	29*	-17	-1	-2	-3	-6	37*
O=C(O)c1cccc(N2C(=O)/C(=C/c3ccc(SCc4ccc(Cl)cc4)o3)SC2=S)c1	20*	1	1	32*	-5	-16	7
COC(=O)Cc1nnn2c1[C@H](C)[C@H](c1ccccc1Br)OC[C@H](C)C2	8	.	.	0	-1	.	.
